These results are taken from BindingDB's records for doi:10.1021/jm020334u (Roche Discovery Welwyn, 2003).

pIC50: −log10 of the molar value. A value given as a limit tells only on which side of the number the result lay.

The target in the assay is Polymerase acidic protein (Influenza A virus (strain A/Puerto Rico/8/1934 H1N1), UniProt P03433). Put plainly: Inhibitory concentration against cap-dependent endonuclease activity of influenza virus RNP. The gist of the method: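 Gel-based cap-dependent endonuclease assay. 1 nM influenza RNP was incubated with 0.1 nM cap-labeled 20-mer G20 RNA in 50 mM Tris-HCl pH 8 with 1 mM MgCl₂, 20 mM KCl, 1 U/μL RNase inhibitor and 0.3% Triton X-100, for 5 min at 31 °C. Cleavage products were resolved on polyacrylamide gels and quantified by phosphorimager. IC50 came from dose–response curves.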

As usually defined, the pIC50 is the negative decadic logarithm of the IC50, by convention in mol/L. `CC(C)C=c1[nH]c(=Cc2ccc(F)cc2)c(=O)[nH]c1=O` [3-(4-fluorobenzylidene)-5-isobutylpyrazine-2,6(1H,3H)-dione] gave a negative-log IC50 (pIC50) of less than 3.44. For the molecule `COCOn1c(=O)c(=CC(C)C)[nH]c(=CC(C)C)c1=O` [(3Z)-5-isobutyl-1-(methoxymethoxy)-3-(2-methylpropylidene)pyrazine-2,6(1H,3H)-dione], the pIC50 was less than 3.45.
